Measurements from ChEMBL document CHEMBL1154092, “Chiral 3-(4,5-dihydrooxazol-2-yl)phenyl alkylcarbamates as novel FAAH inhibitors: Insight into FAAH enantioselectivity by molecular docking and interaction fields” (Eur J Med Chem, 2009).

How the values were obtained:
[1] = target: T1, Fatty-acid amide hydrolase 1 (Rattus norvegicus, UniProt P97612); assay: Inhibition of FAAH in Wistar rat brain assessed as by liquid scintillation counting
T1 sequence (P97612 whole entry): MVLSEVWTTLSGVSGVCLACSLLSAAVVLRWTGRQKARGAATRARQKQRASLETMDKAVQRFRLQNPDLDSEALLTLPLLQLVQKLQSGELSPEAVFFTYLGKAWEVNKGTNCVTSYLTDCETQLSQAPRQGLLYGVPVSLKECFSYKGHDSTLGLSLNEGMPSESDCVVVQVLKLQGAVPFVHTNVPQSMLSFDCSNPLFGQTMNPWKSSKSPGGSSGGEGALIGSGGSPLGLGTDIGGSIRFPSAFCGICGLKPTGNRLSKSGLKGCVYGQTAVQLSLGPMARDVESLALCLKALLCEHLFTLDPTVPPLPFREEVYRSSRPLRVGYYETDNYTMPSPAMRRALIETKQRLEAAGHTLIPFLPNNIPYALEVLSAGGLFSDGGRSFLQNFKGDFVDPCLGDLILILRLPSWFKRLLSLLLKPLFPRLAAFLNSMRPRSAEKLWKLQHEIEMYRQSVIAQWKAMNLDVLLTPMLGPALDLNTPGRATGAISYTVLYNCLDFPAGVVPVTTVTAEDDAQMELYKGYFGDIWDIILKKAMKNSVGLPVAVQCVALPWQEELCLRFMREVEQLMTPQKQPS
Summary of the method: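 Rat cerebrum homogenate (8-week male Wistar, whole brain minus cerebellum, 10,000g supernatant in 0.1 M K phosphate pH 7.4) as enzyme, 18 µg protein. Preincubated with compound 10 min at 37 °C, then 2 μM [³H]AEA (ethanolamine 1-³H) added for 10 min at 37 °C. Buffer has 0.5% BSA, DMSO up to 5%. Stopped with EtOAc. Aqueous [³H]ethanolamine counted. Three independent experiments in duplicate; IC50 by nonlinear regression.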

[2] = target: T2, Monoglyceride lipase (Rattus norvegicus) (UniProt Q8R431); assay: Inhibition of MGL in Wistar rat cerebellar membrane at 100 uM by reversed-phase HPLC relative to control; assay type: cell membranes; conditions: Cerebellum
T2 sequence (whole entry): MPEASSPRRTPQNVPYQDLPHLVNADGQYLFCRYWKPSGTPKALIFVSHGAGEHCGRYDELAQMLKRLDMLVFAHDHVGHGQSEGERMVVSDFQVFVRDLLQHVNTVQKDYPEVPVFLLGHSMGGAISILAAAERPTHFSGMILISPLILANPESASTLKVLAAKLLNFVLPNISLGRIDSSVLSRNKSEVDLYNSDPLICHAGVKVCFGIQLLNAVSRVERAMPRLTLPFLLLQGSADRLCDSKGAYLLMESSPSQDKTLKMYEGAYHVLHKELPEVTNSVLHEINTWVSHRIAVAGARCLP
Summary of the method: (§1)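 Cerebellar membranes from 4-week male Wistar rats. 10 µg protein preincubated with compound 30 min at 25 °C in Tris-HCl pH 7.4, EDTA, 0.5% BSA, 1.25% DMSO. Incubation 90 min at 25 °C with 5 µg protein and 50 μM 2-AG (100 mM NaCl, 5 mM MgCl₂). Stopped with acidified acetonitrile at 0 and 90 min. Arachidonic acid by C18 HPLC, UV 211 nm. Activity as % of control, n = 2.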

[3] = target: T2, Monoglyceride lipase (Rattus norvegicus); assay: Inhibition of MGL in Wistar rat cerebellar membrane at 1 uM by reversed-phase HPLC relative to control; assay type: cell membranes; conditions: Cerebellum; summary of the method: as §1
[4] = target: T3, Monoglyceride lipase (Homo sapiens) (UniProt Q99685); assay: Inhibition of human recombinant MGL by liquid scintillation counting; conditions: concentration not given here
T3 sequence (whole entry): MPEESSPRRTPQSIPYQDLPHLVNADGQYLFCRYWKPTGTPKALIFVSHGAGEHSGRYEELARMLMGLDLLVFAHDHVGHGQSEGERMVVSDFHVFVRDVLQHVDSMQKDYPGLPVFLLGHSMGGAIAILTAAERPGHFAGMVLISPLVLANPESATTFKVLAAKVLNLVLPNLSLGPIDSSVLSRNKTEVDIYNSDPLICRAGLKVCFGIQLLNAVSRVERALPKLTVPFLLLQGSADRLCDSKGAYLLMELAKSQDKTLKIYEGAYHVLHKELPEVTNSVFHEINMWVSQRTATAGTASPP
Summary of the method: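 hrMGL preincubated with compound 10 min at 37 °C in 50 mM Tris-HCl pH 7.4, 1 mM EDTA, 0.5% BSA, DMSO ≤5%. Then [³H]2-oleoylglycerol (glycerol-1,2,3-³H) added to 50 μM final for 10 min at 37 °C. Stopped with EtOAc. Aqueous-phase [³H]glycerol counted by liquid scintillation.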

Compound | IC50 [1] [nM] | inhibition [2] [%] | inhibition [3] [%] | inhibition [4] [%]
CC1(C)COC(c2cccc(OC(=O)NC3CCCC3)c2)=N1 | 65 | 28 |  | 
O=C(NC1CCCC1)Oc1cccc(C2=NCCO2)c1 | 13 |  | 10 | 
O=C(NC1CCCCC1)Oc1cccc(C2=N[C@@H](Cc3c[nH]c4ccccc34)CO2)c1 | 1900 | 25 |  | 
C[C@@H]1CN=C(c2cccc(OC(=O)NC3CCCCC3)c2)O1 | 73 |  |  | 13
CCCNC(=O)Oc1cccc(-c2nc3ncccc3o2)c1 | 680 | 29 |  | 
O=C(NC1CCCCC1)Oc1cccc(C2=N[C@@H](Cc3ccccc3)CO2)c1 | 2100 | 17 |  | 
COC(=O)[C@H]1COC(c2cccc(OC(=O)NC3CCCCC3)c2)=N1 | 90 | 35 |  | 
C[C@H]1COC(c2cccc(OC(=O)NC3CCCC3)c2)=N1 | 110 | 28 |  | 

Continued, values first:

IC50 [1] [nM] | inhibition [2] [%] | inhibition [3] [%] | inhibition [4] [%] | Compound
4500 |  |  | 18 | CCCNC(=O)Oc1cccc(-c2nc3ncncc3o2)c1
3000 | 26 |  |  | CCCNC(=O)Oc1cccc(-c2nc3ccccc3o2)c1
51 | 28 |  |  | C[C@H]1COC(c2cccc(OC(=O)NC3CCCCC3)c2)=N1
16 | 16 |  |  | C[C@@H]1COC(c2cccc(OC(=O)NC3CCCCC3)c2)=N1
1.2 | 22 |  |  | O=C(NC1CCCCC1)Oc1cccc(C2=NCCO2)c1
9.4 | 25 |  |  | COC(=O)[C@@H]1COC(c2cccc(OC(=O)NC3CCCCC3)c2)=N1
590 | 14 |  |  | O=C(NC1CCCCC1)Oc1cccc(C2=N[C@H](Cc3ccccc3)CO2)c1
46 | 20 |  |  | CC1(C)COC(c2cccc(OC(=O)NC3CCCCC3)c2)=N1
6.8 |  |  | 14 | C[C@H]1CN=C(c2cccc(OC(=O)NC3CCCCC3)c2)O1
33 | 32 |  |  | CCCNC(=O)Oc1cccc(C2=NCCO2)c1
